Laboratory results from ChEMBL document CHEMBL2146427, “Protective effects of hyperoside against carbon tetrachloride-induced liver damage in mice” (2011).
Calls of active or inactive are those of the source. No cut-off for these calls is given here.

Key:
Mus musculus [1] = test: Hepatoprotective activity against CCL4-induced liver damage in ICR mouse assessed as reduction in centrizonal necrosis at 100 mg/kg, ip dosed 30 mins before and 2 hrs post CCL4 challenge and measured 24 hrs post CCL4 challenge by hematoxylin-eosin staining based method; type: functional, organism-based; set-up: dose 100 mg/kg
Summary of the method: (§1)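 Left liver lobe fixed in 10% neutral-buffered formalin, paraffin-embedded, cut at 5 μm and stained with H&E. Scored blind for portal inflammation, hepatocellular necrosis and inflammatory infiltration across 100 random nonconsecutive fields. Male ICR mice; CCl4 20 μL/kg ip in olive oil; tissue taken at 24 h.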

Mus musculus [2] = test: Hepatoprotective activity against CCL4-induced liver damage in ICR mouse assessed as reduction in CCL-induced COX2 mRNA expression at 100 mg/kg, ip dosed 30 mins before and 2 hrs post CCL4 challenge and measured 24 hrs post CCL4 challenge by RT-PCR; type: functional, organism-based; set-up: dose 100 mg/kg
Summary of the method: (§2)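 Liver total RNA (Chomczynski–Sacchi), oligo(dT) primed reverse transcription, then PCR with 10 μM primers. Cycling was 94/56/72 °C, 30 s each, for 35 cycles (COX-2) or 30 cycles (HO-1), and 94/60/72 °C for 35 cycles (iNOS), with β-actin at 25 cycles. Products were run on 1.5% agarose and stained with ethidium bromide. Male ICR mice, 10 per group, fasted 16 h.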

Mus musculus [3] = test: Hepatoprotective activity against CCL4-induced liver damage in ICR mouse assessed as […] level per gram of liver at 50 mg/kg, ip dosed 30 mins before and 2 hrs post CCL4 challenge and measured 24 hrs post CCL4 challenge (reference value: 4.8 +/- 0.3 umol/g liver); type: functional; details: route intraperitoneal
Mus musculus [4] = test: Hepatoprotective activity against CCL4-induced liver damage in ICR mouse assessed as serum AST level at 200 mg/kg, ip dosed 30 mins before and 2 hrs post CCL4 challenge and measured 24 hrs post CCL4 challenge (reference value: 7518 +/- 426 U/L); type: functional; details: route intraperitoneal
Mus musculus [5] = test: Hepatoprotective activity against CCL4-induced liver damage in ICR mouse assessed as […] level per gram of liver at 200 mg/kg, ip dosed 30 mins before and 2 hrs post CCL4 challenge and measured 24 hrs post CCL4 challenge (reference value: 4.8 +/- 0.3 umol/g liver); type: functional; details: route intraperitoneal
Mus musculus [6] = test: Hepatoprotective activity against CCL4-induced liver damage in ICR mouse assessed as serum ALT level at 50 mg/kg, ip dosed 30 mins before and 2 hrs post CCL4 challenge and measured 24 hrs post CCL4 challenge (reference value: 10229 +/- 918 U/L); type: functional; details: route intraperitoneal
Mus musculus [7] = test: (§3) Hepatoprotective activity against CCL4-induced liver damage in ICR mouse assessed as […] level per mg protein at 200 mg/kg, ip dosed 30 mins before and 2 hrs post CCL4 challenge and measured 24 hrs post CCL4 challenge by TBARS detection based spectrophotometry (reference value: 3.2 +/- 0.5 nmol/mg protein); type: functional; details: route intraperitoneal
Mus musculus [8] = test: Hepatoprotective activity against CCL4-induced liver damage in ICR mouse assessed as serum ALT level at 200 mg/kg, ip dosed 30 mins before and 2 hrs post CCL4 challenge and measured 24 hrs post CCL4 challenge (reference value: 10229 +/- 918 U/L); type: functional; details: route intraperitoneal
Mus musculus [9] = test: Hepatoprotective activity against CCL4-induced liver damage in ICR mouse assessed as reduction in CCL-induced COX2 protein expression at 100 mg/kg, ip dosed 30 mins before and 2 hrs post CCL4 challenge and measured 24 hrs post CCL4 challenge by Western blot; type: functional, organism-based; set-up: dose 100 mg/kg
Mus musculus [10] = test: Hepatoprotective activity against CCL4-induced liver damage in ICR mouse assessed as augmentation of CCL-induced HO-1 protein expression at 100 mg/kg, ip dosed 30 mins before and 2 hrs post CCL4 challenge and measured 24 hrs post CCL4 challenge by Western blot; type: functional, organism-based; set-up: dose 100 mg/kg
Mus musculus [11] = test: Hepatoprotective activity against CCL4-induced liver damage in ICR mouse assessed as serum AST level at 50 mg/kg, ip dosed 30 mins before and 2 hrs post CCL4 challenge and measured 24 hrs post CCL4 challenge (reference value: 7518 +/- 426 U/L); type: functional; details: route intraperitoneal
Mus musculus [12] = test: Hepatoprotective activity against CCL4-induced liver damage in ICR mouse assessed as increase in CCL-induced nuclear Nrf2 protein level at 100 mg/kg, ip dosed 30 mins before and 2 hrs post CCL4 challenge and measured 24 hrs post CCL4 challenge by Western blot; type: functional, organism-based; set-up: dose 100 mg/kg
Summary of the method: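 Nuclear proteins were extracted from fresh liver with NE-PER, and 15 μg per lane was immunoblotted: nitrocellulose, 1 h milk block, primary antibody overnight at 4 °C, ECL, densitometry. Male ICR mice (25–30 g), 10 per group, fasted 16 h; CCl4 20 μL/kg ip in olive oil; sampled 24 h later.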

Mus musculus [13] = test: Hepatoprotective activity against CCL4-induced liver damage in ICR mouse assessed as serum ALT level at 100 mg/kg, ip dosed 30 mins before and 2 hrs post CCL4 challenge and measured 24 hrs post CCL4 challenge (reference value: 10229 +/- 918 U/L); type: functional; details: route intraperitoneal
Mus musculus [14] = test: Hepatoprotective activity against CCL4-induced liver damage in ICR mouse assessed as reduction in CCL-induced TNFalpha production at 100 mg/kg, ip dosed 30 mins before and 2 hrs post CCL4 challenge and measured 24 hrs post CCL4 challenge by ELISA; type: functional, organism-based; set-up: dose 100 mg/kg
Summary of the method: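 Serum TNF-α measured by commercial ELISA on abdominal aortic blood drawn 24 h after ip CCl4 (20 μL/kg in olive oil). Male ICR mice, 10 per group, fasted 16 h; saline vehicle ip; mean ± SEM.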

Mus musculus [15] = test: Hepatoprotective activity against CCL4-induced liver damage in ICR mouse assessed as liver MDA level per mg protein at 50 mg/kg, ip dosed 30 mins before and 2 hrs post CCL4 challenge and measured 24 hrs post CCL4 challenge by TBARS detection based spectrophotometry (reference value: 3.2 +/- 0.5 nmol/mg protein); details: route intraperitoneal
Mus musculus [16] = test: Hepatoprotective activity against CCL4-induced liver damage in ICR mouse assessed as reduction in portal inflammation at 100 mg/kg, ip dosed 30 mins before and 2 hrs post CCL4 challenge and measured 24 hrs post CCL4 challenge by hematoxylin-eosin staining based method; type: functional, organism-based; set-up: dose 100 mg/kg; summary of the method: as §1
Mus musculus [17] = test: Hepatoprotective activity against CCL4-induced liver damage in ICR mouse assessed as […] level per gram of liver at 100 mg/kg, ip dosed 30 mins before and 2 hrs post CCL4 challenge and measured 24 hrs post CCL4 challenge (reference value: 4.8 +/- 0.3 umol/g liver); type: functional; details: route intraperitoneal
Mus musculus [18] = test: Hepatoprotective activity against CCL4-induced liver damage in ICR mouse assessed as augmentation of CCL-induced HO-1 mRNA expression at 100 mg/kg, ip dosed 30 mins before and 2 hrs post CCL4 challenge and measured 24 hrs post CCL4 challenge by RT-PCR; type: functional, organism-based; set-up: dose 100 mg/kg; summary of the method: as §2
Mus musculus [19] = test: Hepatoprotective activity against CCL4-induced liver damage in ICR mouse assessed as reduction in CCL-induced iNOS mRNA expression at 100 mg/kg, ip dosed 30 mins before and 2 hrs post CCL4 challenge and measured 24 hrs post CCL4 challenge by RT-PCR; type: functional, organism-based; set-up: dose 100 mg/kg; summary of the method: as §2
Mus musculus [20] = test: as §3, with “100” for “200”; type: functional; details: route intraperitoneal
Mus musculus [21] = test: Hepatoprotective activity against CCL4-induced liver damage in ICR mouse assessed as serum AST level at 100 mg/kg, ip dosed 30 mins before and 2 hrs post CCL4 challenge and measured 24 hrs post CCL4 challenge (reference value: 7518 +/- 426 U/L); type: functional; details: route intraperitoneal
Mus musculus [22] = test: Hepatoprotective activity against CCL4-induced liver damage in ICR mouse assessed as reduction in CCL-induced iNOS protein expression at 100 mg/kg, ip dosed 30 mins before and 2 hrs post CCL4 challenge and measured 24 hrs post CCL4 challenge by Western blot; type: functional, organism-based; set-up: dose 100 mg/kg
Mus musculus [23] = test: Hepatoprotective activity against CCL4-induced liver damage in ICR mouse assessed as reduction in Kupffer cell hyperplasia at 100 mg/kg, ip dosed 30 mins before and 2 hrs post CCL4 challenge and measured 24 hrs post CCL4 challenge by hematoxylin-eosin staining based method; type: functional, organism-based; set-up: dose 100 mg/kg; summary of the method: as §1

`O=c1c(O[C@@H]2O[C@H](CO)[C@H](O)[C@H](O)[C@H]2O)c(-c2ccc(O)c(O)c2)oc2cc(O)cc(O)c12` [HYPEROSIDE] was tested, and the Activity (Mus musculus [1]) was “Active”, the Activity (Mus musculus [2]) was “Active” and the Activity (Mus musculus [3]) was 6.1 µmol. For the same molecule, the Activity (Mus musculus [4]) was 5382 U/L, the Activity (Mus musculus [5]) was 6 µmol and the Activity (Mus musculus [6]) was 10740 U/L. For the same molecule, the Activity (Mus musculus [7]) was 1.4 nmol, the Activity (Mus musculus [8]) was 7055 U/L and the Activity (Mus musculus [9]) was “Active”. For the same molecule, the Activity (Mus musculus [10]) was “Active”, the Activity (Mus musculus [11]) was 6820 U/L and the Activity (Mus musculus [12]) was “Active”. The Activity (Mus musculus [13]) was 7134 U/L, the Activity (Mus musculus [14]) was “Active” and the Activity (Mus musculus [15]) was 2.4 nmol. For the same molecule, the Activity (Mus musculus [16]) was “Active”, the Activity (Mus musculus [17]) was 5.2 µmol and the Activity (Mus musculus [18]) was “Active”. For the same molecule, the Activity (Mus musculus [19]) was “Active”, the Activity (Mus musculus [20]) was 1.5 nmol and the Activity (Mus musculus [21]) was 5488 U/L. For the same molecule, the Activity (Mus musculus [22]) was “Active” and the Activity (Mus musculus [23]) was “Active”.
